# From ChEMBL document CHEMBL1177643, “Synthesis, DNA-binding ability and anticancer activity of benzothiazole/benzoxazole-pyrrolo[2,1-c][1,4]benzodiazepine conjugates” (Bioorg Med Chem, 2010)
# Key:
# Calf thymus DNA = assay: Binding affinity to calf thymus duplex-form DNA assessed as melting temperature at 1:5 compound/DNA ratio after 18 hrs; format: nucleic-acid assay; conditions: Bos taurus
# CCRF-CEM = assay: Growth inhibition of human CCRF-CEM cells after 48 hrs by sulforhodamine B assay; format: functional
# In short: (§1)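 Dose–response in each cell line over at least five concentrations at 10-fold dilutions, with 48 h continuous exposure and sulforhodamine B read-out.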
# HL-60 = assay: Growth inhibition of human HL-60(TB) cells after 48 hrs by sulforhodamine B assay; format: functional; conditions: HL-60, 48 h
# In short: (§2)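 Panel of 60 human cancer cell lines; for each compound, dose–response curves per cell line measured at a minimum of five concentrations at 10-fold dilutions. Cells exposed continuously to drug for 48 h, and growth was read out by sulforhodamine B staining.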
# K562 = assay: Growth inhibition of human K562 cells after 48 hrs by sulforhodamine B assay; format: functional; conditions: K562, 48 h; in short: as §2
# MOLT-4 = assay: Growth inhibition of human MOLT4 cells after 48 hrs by sulforhodamine B assay; format: functional; conditions: MOLT-4, 48 h; in short: as §2
# [1] = Growth inhibition of human […] cells after 48 hrs by sulforhodamine B assay; format: functional; in short: as §2
# SR = assay: Growth inhibition of human SR cells after 48 hrs by sulforhodamine B assay; format: functional; in short: as §2
# A549 = assay: Growth inhibition of human A549 cells after 48 hrs by sulforhodamine B assay; format: functional; conditions: A549, 48 h; in short: as §1
# EKVX = assay: Growth inhibition of human EKVX cells after 48 hrs by sulforhodamine B assay; format: functional; in short: as §1
# HOP-62 = assay: Growth inhibition of human HOP62 cells after 48 hrs by sulforhodamine B assay; format: functional; conditions: HOP-62, 48 h; in short: as §2
# HOP-92 = assay: Growth inhibition of human HOP92 cells after 48 hrs by sulforhodamine B assay; format: functional; conditions: HOP-92, 48 h; in short: as §2
# NCI-H226 = assay: Growth inhibition of human NCI-H226 cells after 48 hrs by sulforhodamine B assay; format: functional; conditions: NCI-H226, 48 h; in short: as §2
# NCI-H23 = assay: Growth inhibition of human NCI-H23 cells after 48 hrs by sulforhodamine B assay; format: functional; conditions: NCI-H23, 48 h; in short: as §2
# NCI-H322M = assay: Growth inhibition of human NCI-H322M cells after 48 hrs by sulforhodamine B assay; format: functional; in short: as §2
# NCI-H460 = assay: Growth inhibition of human NCI-H460 cells after 48 hrs by sulforhodamine B assay; format: functional; conditions: NCI-H460, 48 h; in short: as §2
# NCI-H522 = assay: Growth inhibition of human NCI-H522 cells after 48 hrs by sulforhodamine B assay; format: functional; conditions: NCI-H522, 48 h; in short: as §2
# COLO 205 = assay: Growth inhibition of human COLO205 cells after 48 hrs by sulforhodamine B assay; format: functional; conditions: COLO 205, 48 h; in short: as §1
# HCC 2998 = assay: Growth inhibition of human HCC2998 cells after 48 hrs by sulforhodamine B assay; format: functional; conditions: HCC 2998, 48 h; in short: as §2
# HCT-116 = assay: Growth inhibition of human HCT116 cells after 48 hrs by sulforhodamine B assay; format: functional; conditions: HCT-116, 48 h; in short: as §2
# HCT-15 = assay: Growth inhibition of human HCT15 cells after 48 hrs by sulforhodamine B assay; format: functional; conditions: HCT-15, 48 h; in short: as §2
# HT-29 = assay: Growth inhibition of human HT-29 cells after 48 hrs by sulforhodamine B assay; format: functional; conditions: HT-29, 48 h; in short: as §2
# KM12 = assay: Growth inhibition of human KM12 cells after 48 hrs by sulforhodamine B assay; format: functional; conditions: KM12, 48 h; in short: as §2
# SW-620 = assay: Growth inhibition of human SW620 cells after 48 hrs by sulforhodamine B assay; format: functional; conditions: SW-620, 48 h; in short: as §2
# SF-268 = assay: Growth inhibition of human SF268 cells after 48 hrs by sulforhodamine B assay; format: functional; conditions: SF-268, 48 h; in short: as §2
# SF-295 = assay: Growth inhibition of human SF295 cells after 48 hrs by sulforhodamine B assay; format: functional; conditions: SF-295, 48 h; in short: as §2
# SF-539 = assay: Growth inhibition of human SF539 cells after 48 hrs by sulforhodamine B assay; format: functional; conditions: SF-539, 48 h; in short: as §2
# SNB-19 = assay: Growth inhibition of human SNB19 cells after 48 hrs by sulforhodamine B assay; format: functional; conditions: SNB-19, 48 h; in short: as §2
# SNB-75 = assay: Growth inhibition of human SNB75 cells after 48 hrs by sulforhodamine B assay; format: functional; conditions: SNB-75, 48 h; in short: as §2
# U-251 = assay: Growth inhibition of human U251 cells after 48 hrs by sulforhodamine B assay; format: functional; conditions: U-251, 48 h; in short: as §2
# LOX IMVI = assay: Growth inhibition of human LOXIMVI cells after 48 hrs by sulforhodamine B assay; format: functional; in short: as §2
smiles,measurement,setting,value
COc1cc2c(cc1OCCCCOc1ccc(-c3nc4ccccc4s3)cc1)N=C[C@@H]1CCCN1C2=O,ΔTm,Calf thymus DNA,0.5 °C
same,GI50,CCRF-CEM,0.282 µM
same,GI50,HL-60,0.38 µM
same,GI50,K562,0.355 µM
same,GI50,MOLT-4,0.234 µM
same,GI50,[1],0.214 µM
same,GI50,SR,0.0219 µM
same,GI50,A549,2.63 µM
same,GI50,EKVX,1.26 µM
same,GI50,HOP-62,0.407 µM
same,GI50,HOP-92,0.178 µM
same,GI50,NCI-H226,1.45 µM
same,GI50,NCI-H23,0.741 µM
same,GI50,NCI-H322M,2.19 µM
same,GI50,NCI-H460,0.407 µM
same,GI50,NCI-H522,0.324 µM
same,GI50,COLO 205,0.339 µM
same,GI50,HCC 2998,0.363 µM
same,GI50,HCT-116,0.295 µM
same,GI50,HCT-15,0.646 µM
same,GI50,HT-29,0.38 µM
same,GI50,KM12,0.55 µM
same,GI50,SW-620,0.427 µM
same,GI50,SF-268,0.661 µM
same,GI50,SF-295,0.676 µM
same,GI50,SF-539,0.347 µM
same,GI50,SNB-19,1.51 µM
same,GI50,SNB-75,1.07 µM
same,GI50,U-251,0.229 µM
same,GI50,LOX IMVI,0.407 µM
